Activity calls are given as the source filed them. No cut-off for these calls is given here.
Columns and labels:
[1] = Cytotoxicity against rat primary smooth muscle cells assessed as growth inhibition under anoxic condition up to 100 ug/mL measured over 4 days by WST-1 assay; format: cell-based; conditions: 96 h
How it was run: (§1)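 Primary smooth muscle cells freshly isolated from rat bladder, seeded at 4000 cells/cm² in DMEM/10% FBS/1% Pen/Strep. Additive dissolved in 1:50 H₂O/DMSO and added at 10–200 µg/mL, with or without vitamin C (100 or 200 µg/mL). Normoxic at 37°C, 5% CO₂, or anoxic in sealed N₂-degassed medium, up to 4 days. WST-1 read on days 1–4 (3 h, A450). Triplicates, normalized to untreated = 100%.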

Rattus norvegicus [2] = species: Rattus norvegicus; experiment: Growth promoting activity in rat primary smooth muscle cells under anoxic condition at 50 ug/mL measured over 4 days by WST-1 assay in presence of 100 ug/mL vitamin C; format: functional; how it was run: as §1
Rattus norvegicus [3] = species: Rattus norvegicus; experiment: Growth promoting activity in rat primary smooth muscle cells under normoxic condition at 10 to 50 ug/mL measured over 4 days by WST-1 assay; format: functional; how it was run: as §1
[4] = Induction of oxygen release in H2O/D2O relative to DMSO-treated control; format: physicochemical
[5] = Half life in H2O/D2O at 37 degC by 1H-NMR spectroscopic analysis; format: ADME
[6] = Induction of oxygen release in H2O/D2O; format: physicochemical
[7] = Drug degradation in H2O/D2O assessed as byproduct formation at 37 degC by 1H-NMR spectroscopic analysis; format: physicochemical
Rattus norvegicus [8] = species: Rattus norvegicus; experiment: Growth promoting activity in rat primary smooth muscle cells under normoxic condition at 100 to 200 ug/mL measured over 4 days by WST-1 assay; format: functional; how it was run: as §1
[9] = Cytotoxicity against rat primary smooth muscle cells assessed as growth inhibition under normoxic condition at 100 to 200 ug/mL measured over 4 days by WST-1 assay; format: cell-based; conditions: 96 h; how it was run: as §1
3T3 [10] = experiment: Growth promoting activity in […] cells assessed as change in cell growth under anoxic condition at 100 ug/ml measured over 4 days by WST-1 assay; format: functional, cell-based
How it was run: (§2)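 3T3 fibroblasts seeded at 4000 cells/cm² in DMEM/10% FBS/1% Pen/Strep. Additive from 1:50 H₂O/DMSO at 10–200 µg/mL, with or without vitamin C (100 or 500 µg/mL). Normoxic at 37°C, 5% CO₂, or anoxic with N₂-degassed medium and N₂ glove-bag handling in sealed bags, no medium change, up to 4 days. Daily WST-1 (1:10, 3 h, A450). Triplicates, normalized to untreated control = 100%.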

3T3 [11] = experiment: Growth promoting activity in […] cells under anoxic condition at 500 ug/mL measured on day 1 by WST-1 assay; format: functional, cell-based; how it was run: as §2
3T3 [12] = experiment: Cytotoxicity against […] cells assessed as growth inhibition under normoxic condition at 500 ug/mL after 2 days by WST-1 assay; format: cell-based; conditions: 3t3, 48 h; how it was run: as §2
3T3 [13] = experiment: Growth promoting activity in […] cells under anoxic condition at 29 uM measured on day 1 by WST-1 assay in presence of 100 ug/mL vitamin C; format: functional, cell-based
How it was run: (§3)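 3T3 fibroblasts plated at 4000 cells/cm² in DMEM/F-12 with 10% FBS and 1% Pen/Strep. Compound in 1:50 H2O/DMSO was added at 10, 50, 100 or 200 µg/mL, alone or with vitamin C in water (100 or 500 µg/mL). Run normoxic (37°C, 5% CO2) or anoxic (N2-degassed medium, sealed bags under N2, no medium change, up to 4 days). WST-1 read at 450 nm after 3 h on days 1-4. Growth normalized to untreated control as 100%. Triplicates.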

[14] = Induction of singlet oxygen release in water at 0.1 mM measured every 10 mins by SOSG assay in presence of 0.37 mM vitamin C; format: physicochemical; conditions: buffer, 100 µM
How it was run: (§4)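 Singlet oxygen sensor green was dissolved in MeOH. Compound was dissolved in MeOH, then diluted in water, with or without vitamin C dissolved in water. Fluorescence (ex/em 488/525 nm) recorded every 10 min at 37 °C. Blanks of SOSG or SOSG/vitamin C were subtracted. Triplicates.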

[15] = Induction of singlet oxygen release in water at 0.1 mM measured every 10 mins by SOSG assay; format: physicochemical; conditions: buffer, 100 µM; how it was run: as §4
[16] = Cytotoxicity against rat primary smooth muscle cells assessed as growth inhibition under anoxic condition at 50 ug/mL measured over 4 days by WST-1 assay in presence of 200 ug/mL vitamin C; format: cell-based; conditions: 96 h
How it was run: (§5)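 Primary smooth muscle cells freshly isolated from rat bladder, plated at 4000 cells/cm² in DMEM/F-12, 10% FBS, 1% Pen/Strep. Compound was added from 1:50 H2O/DMSO at 10–200 µg/mL, with or without vitamin C in water at 100 or 200 µg/mL. Normoxic (37°C, 5% CO2) or anoxic runs: N2-degassed medium, plates sealed under N2 for up to 4 days without medium change. WST-1 absorbance at 450 nm after 3 h, days 1-4. Normalized to untreated control as 100%. Triplicates.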

[17] = Cytotoxicity against rat primary smooth muscle cells assessed as growth inhibition under anoxic condition at 50 ug/mL measured over 4 days by WST-1 assay; format: cell-based; conditions: 96 h; how it was run: as §5
Rattus norvegicus [18] = species: Rattus norvegicus; experiment: Growth promoting activity in rat primary smooth muscle cells under normoxic condition at 29 uM measured over 4 days by WST-1 assay in presence of 100 ug/mL vitamin C; format: functional; how it was run: as §5
Rattus norvegicus [19] = species: Rattus norvegicus; experiment: Growth promoting activity in rat primary smooth muscle cells under anoxic condition at 29 uM measured over 4 days by WST-1 assay in presence of 100 ug/mL vitamin C; format: functional; how it was run: as §5
Rattus norvegicus [20] = species: Rattus norvegicus; experiment: Growth promoting activity in rat primary smooth muscle cells under normoxic condition at 50 ug/mL measured over 4 days by WST-1 assay in presence of 100 to 200 ug/mL vitamin C; format: functional; how it was run: as §5
[21] = Cytotoxicity against rat primary smooth muscle cells assessed as growth inhibition under normoxic condition at 50 ug/mL measured over 4 days by WST-1 assay; format: cell-based; conditions: 96 h; how it was run: as §5
3T3 [22] = experiment: Cytotoxicity against […] cells assessed as growth inhibition under anoxic condition at 29 uM measured on day 1 by WST-1 assay in presence of 100 ug/mL vitamin C; format: cell-based; conditions: 3t3, 29 µM; how it was run: as §3
3T3 [23] = experiment: Cytotoxicity against […] cells under normoxic condition at 29 uM measured over 4 days by WST-1 assay in presence of 100 ug/mL vitamin C; format: cell-based; conditions: 3t3, 96 h; how it was run: as §3
3T3 [24] = experiment: Cytotoxicity against […] cells under anoxic condition at 29 uM measured over 4 days by WST-1 assay in presence of 100 ug/mL vitamin C; format: cell-based; conditions: 3t3, 96 h; how it was run: as §3
3T3 [25] = experiment: Cytotoxicity against […] cells assessed as growth inhibition under anoxic condition at 50 ug/ml measured over 4 days by WST-1 assay in presence of vitamin C; format: cell-based; conditions: 3t3, 96 h; how it was run: as §3
3T3 [26] = experiment: Cytotoxicity against […] cells assessed as growth inhibition under normoxic condition at 50 ug/ml measured over 4 days by WST-1 assay in presence of vitamin C; format: cell-based; conditions: 3t3, 96 h; how it was run: as §3
3T3 [27] = experiment: Cytotoxicity against […] cells assessed as growth inhibition under anoxic condition at 200 ug/ml measured over 4 days by WST-1 assay in presence of vitamin C relative to control; format: functional, cell-based; how it was run: as §3
3T3 [28] = experiment: Cytotoxicity against […] cells assessed as growth inhibition under normoxic condition at 200 ug/ml measured over 4 days by WST-1 assay in presence of vitamin C relative to control; format: cell-based; conditions: 3t3, 96 h; how it was run: as §3
3T3 [29] = experiment: Growth promoting activity in rat 3T3 cells under normoxic condition at 100 to 200 ug/mL measured on day 1 by WST-1 assay in presence of 500 ug/mL vitamin C; format: functional, cell-based; how it was run: as §3
3T3 [30] = experiment: Cytotoxicity against […] cells assessed as growth inhibition under normoxic condition at 100 ug/ml measured on day 4 by WST-1 assay in presence of vitamin C relative to control; format: cell-based; how it was run: as §3
3T3 [31] = experiment: Cytotoxicity against […] cells assessed as growth inhibition under anoxic condition at 29 to 580 uM measured over 4 days by WST-1 assay in presence of 100 ug/mL vitamin C; format: cell-based; conditions: 3t3, 96 h; how it was run: as §3
3T3 [32] = experiment: Cytotoxicity against […] cells assessed as growth inhibition under anoxic condition at 29 uM measured over 4 days by WST-1 assay; format: cell-based; conditions: 3t3, 96 h; how it was run: as §3
3T3 [33] = experiment: Cytotoxicity against […] cells assessed as growth inhibition under normoxic condition at 29 to 580 uM measured over 4 days by WST-1 assay in presence of 100 ug/mL vitamin C; format: cell-based; conditions: 3t3, 96 h; how it was run: as §3
3T3 [34] = experiment: Cytotoxicity against […] cells assessed as growth inhibition under normoxic condition measured over 4 days by WST-1 assay; format: cell-based; conditions: 3t3, 96 h; how it was run: as §3
[35] = Cytotoxicity against rat primary smooth muscle cells assessed as growth inhibition under normoxic condition measured over 4 days by WST-1 assay; format: cell-based; conditions: 96 h; how it was run: as §5
3T3 [36] = experiment: Cytotoxicity against […] cells assessed as growth inhibition under anoxic condition at 100 ug/ml measured on day 4 by WST-1 assay in presence of vitamin C relative to control; format: cell-based; how it was run: as §3

COCCOCCOCCOC(=O)Cn1cccc(C)c1=O
Activity [1]: Non-toxic | Activity (Rattus norvegicus [2]): inactive | Activity (Rattus norvegicus [3]): inactive

COCCOCCOCCOC(=O)CN1C(=O)C2C=CC1OO2 (configuration not stated)
Activity [4]: 18% | half-life [5]: 0.5 h

COCCOCCOCCOC(=O)CN1C(=O)C2(C)C=C(C)C1(C)OO2 (configuration not stated)
Activity [6]: 10% | Drug degradation [7]: > 50% | half-life [5]: 15 h

COCCOCCOCCOC(=O)CN1C(=O)C2(C)C=CC1(C)OO2 (configuration not stated)
Activity [6]: 50% | Drug degradation [7]: > 50% | half-life [5]: 4 h

COCCOCCOCCOC(=O)CN1C(=O)C2C=CC1(C)OO2 (configuration not stated)
Activity [6]: 50% | Drug degradation [7]: > 50% | half-life [5]: 4 h

O=C1O[C@H]([C@@H](O)CO)C(O)=C1O [ASCORBIC ACID]
Activity (Rattus norvegicus [8]): inactive | Activity [9]: Non-toxic | Activity (3T3 [10]): inactive | Activity (3T3 [11]): Active | Activity (3T3 [12]): Toxic

COCCOCCOCCOC(=O)CN1C(=O)C2(C)C=CC1OO2 (configuration not stated)
Activity (3T3 [13]): Active | Activity [14]: Not Active | Activity [15]: Active | Activity [16]: Toxic | Activity [17]: Toxic | Activity (Rattus norvegicus [18]): Active | Activity (Rattus norvegicus [19]): Active | Activity (Rattus norvegicus [20]): Active | Activity [21]: Toxic | Activity (3T3 [22]): Non-toxic | Activity (3T3 [23]): Toxic | Activity (3T3 [24]): Toxic | Activity (3T3 [25]): Toxic | Activity (3T3 [26]): Toxic | Activity (3T3 [27]): inactive | Activity (3T3 [28]): Non-toxic | Activity (3T3 [29]): Active | fold change (FC) (3T3 [30]): 10 | Activity (3T3 [31]): Non-toxic | Activity (3T3 [32]): Non-toxic | Activity (3T3 [33]): Non-toxic | growth inhibition (GI) (3T3 [34]): Dose-dependent effect | growth inhibition (GI) [35]: Dose-dependent effect | Drug degradation [7]: 20% | Activity [4]: 78% | fold change (FC) (3T3 [36]): 2

COCCOCCOCCOC(=O)CN1C(=O)C2(C)C=C(C)C1OO2 (configuration not stated)
Activity [4]: 47% | half-life [5]: 13 h

Source: ChEMBL document CHEMBL3108662, “Controlled oxygen release from pyridone endoperoxides promotes cell survival under anoxic conditions” (J Med Chem, 2013)
